Measured values from ChEMBL document CHEMBL1255187, “Structure-based design and synthesis of potent, ethylenediamine-based, mammalian farnesyltransferase inhibitors as anticancer agents” (J Med Chem, 2010).

Experiments:
Homo sapiens = species on record: Homo sapiens; assay: Selectivity ratio of IC50 for human geranylgeranyltransferase-1 to IC50 for human farnesyltransferase
[1] = molecular target: Protein farnesyltransferase (Homo sapiens, UniProt P49354+P49356); assay: Inhibition of human farnesyltransferase assessed as incorporation of [3H]FPP into H-Ras-CVLS; format: protein-complex assay
In short: (§1)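 In vitro radiometric assay measuring transfer of [3H]FPP (FTase) or [3H]GGPP (GGTase-I) onto recombinant H-Ras-CVLS or H-Ras-CVLL, respectively.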

[2] = molecular target: Geranylgeranyl transferase type I (Homo sapiens, UniProt P49354+P53609); assay: Inhibition of human geranylgeranyltransferase-1 assessed as incorporation of [3H]GGPP into H-Ras-CVLL; format: protein-complex assay; in short: as §1
[3] = molecular target: Geranylgeranyl transferase type 1 (Mus musculus, UniProt Q61239+Q8BUY9); assay: Inhibition of Rap1A geranylgeranylation expressed in mouse NIH3T3 cells; format: functional, cell-based
In short: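 Oncogenic H-Ras-transformed NIH3T3 cells were treated with a range of inhibitor concentrations. […] Detection used peroxidase-conjugated secondary antibodies and enhanced chemiluminescence. IC50 is the mean of three independent assays ± SD unless stated otherwise.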

[4] = molecular target: Protein farnesyltransferase (Mus musculus, UniProt Q61239+Q8K2I1); assay: Inhibition of H-Ras farnesylation expressed in mouse NIH3T3 cells; format: functional, cell-based
In short: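 Oncogenic H-Ras-transformed NIH3T3 cells were treated with a range of inhibitor concentrations. Detection used peroxidase-conjugated secondary antibodies and enhanced chemiluminescence. IC50 is the mean of three independent assays ± SD unless stated otherwise.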

Cn1cnc(S(=O)(=O)N(CCN(Cc2cncn2C)c2ccc(C(=O)OC(C)(C)C)cc2)Cc2ccccc2)c1
Selectivity ratio (Homo sapiens): 0.9
IC50 [1]: 5.4 µM
IC50 [2]: 4.9 µM

Cc1ccc(CN(CCN(Cc2cncn2C)c2ccc(C#N)cc2)S(=O)(=O)c2cn(C)cn2)cc1
IC50 [1]: 0.37 µM
IC50 [3]: > 10 µM
IC50 [2]: 0.58 µM
IC50 [4]: 2 µM

Cn1cnc(S(=O)(=O)N(CCN(Cc2cncn2C)c2ccc(C#N)cc2)Cc2ccco2)c1
Selectivity ratio (Homo sapiens): 15
IC50 [1]: 0.87 µM
IC50 [3]: > 10 µM
IC50 [2]: 13.4 µM
IC50 [4]: 0.8 µM

Cn1cnc(S(=O)(=O)N(CCCN(Cc2cncn2C)c2ccc(C#N)cc2)Cc2ccccc2)c1
Selectivity ratio (Homo sapiens): 11
IC50 [1]: 0.42 µM
IC50 [2]: 4.6 µM

Cc1cccc(CN(CCN(Cc2cncn2C)c2ccc(C#N)cc2)S(=O)(=O)c2cn(C)cn2)c1
Selectivity ratio (Homo sapiens): 12
IC50 [1]: 0.054 µM
IC50 [3]: > 10 µM
IC50 [2]: 0.63 µM
IC50 [4]: 0.3 µM

Cn1cnc(S(=O)(=O)N(CCN(Cc2cncn2C)c2ccc(C(=O)O)cc2)Cc2ccccc2)c1
IC50 [1]: > 10 µM
IC50 [2]: > 10 µM

Cn1cnc(S(=O)(=O)N(CCN(Cc2cncn2C)c2ccc(C#N)cc2)Cc2cccc(-c3ccccc3)c2)c1
Selectivity ratio (Homo sapiens): 2.4
IC50 [1]: 0.23 µM
IC50 [3]: > 10 µM
IC50 [2]: 0.55 µM
IC50 [4]: 3 µM

Cn1cnc(S(=O)(=O)N(Cc2ccccc2)[C@@H]2CC[C@@H](N(Cc3cncn3C)c3ccc(C#N)cc3)C2)c1 (racemic)
Selectivity ratio (Homo sapiens): 19
IC50 [1]: 0.38 µM
IC50 [2]: 7.05 µM

Cn1cnc(S(=O)(=O)N(CCN(Cc2cncn2C)c2ccc(C#N)cc2)CC2CCN(c3ncccn3)CC2)c1
Selectivity ratio (Homo sapiens): > 20
IC50 [1]: 0.51 µM
IC50 [3]: > 10 µM
IC50 [2]: > 10 µM
IC50 [4]: > 10 µM

Cn1cncc1CN(CCN(CC1CCCCC1)S(=O)(=O)c1ccccn1)c1ccc(C#N)cc1
Selectivity ratio (Homo sapiens): 1.5
IC50 [1]: 0.4 µM
IC50 [3]: 6.2 µM
IC50 [2]: 0.61 µM
IC50 [4]: 0.268 µM

Cn1cnc(S(=O)(=O)N(CCN(Cc2c[nH]cn2)c2ccccc2)Cc2ccccc2)c1
Selectivity ratio (Homo sapiens): 1.6

Cn1cnc(S(=O)(=O)N(Cc2ccccc2)[C@H]2CCC[C@@H]2N(Cc2cncn2C)c2ccc(C#N)cc2)c1 (racemic)
Selectivity ratio (Homo sapiens): 20
IC50 [1]: 0.45 µM
IC50 [2]: 9.15 µM

Cn1cnc(S(=O)(=O)N(CCN(Cc2cncn2C)c2ccc(C#N)cc2)Cc2ccoc2)c1
Selectivity ratio (Homo sapiens): 19
IC50 [1]: 0.32 µM
IC50 [3]: > 10 µM
IC50 [2]: 6.1 µM
IC50 [4]: 0.65 µM

Cc1noc(C)c1CN(CCN(Cc1cncn1C)c1ccc(C#N)cc1)S(=O)(=O)c1cn(C)cn1
Selectivity ratio (Homo sapiens): 2.7
IC50 [1]: 0.51 µM
IC50 [3]: > 10 µM
IC50 [2]: 1.36 µM
IC50 [4]: > 10 µM

Cn1cncc1CN(CCN(Cc1ccccc1)S(=O)(=O)c1ccccc1)c1ccc(C#N)cc1
Selectivity ratio (Homo sapiens): 7.6
IC50 [1]: 0.041 µM
IC50 [3]: > 10 µM
IC50 [2]: 0.31 µM
IC50 [4]: 0.3 µM

Cc1nc(C)c(CN(CCN(Cc2cncn2C)c2ccc(C#N)cc2)S(=O)(=O)c2cn(C)cn2)s1
Selectivity ratio (Homo sapiens): > 1.6
IC50 [1]: 6.2 µM
IC50 [3]: > 10 µM
IC50 [2]: > 10 µM
IC50 [4]: > 10 µM

C=C(C)CN(CCN(Cc1cncn1C)c1ccc(C#N)cc1)S(=O)(=O)c1cn(C)cn1
Selectivity ratio (Homo sapiens): 5.3
IC50 [1]: 0.114 µM
IC50 [3]: > 10 µM
IC50 [2]: 0.6 µM
IC50 [4]: > 10 µM

Cn1cnc(S(=O)(=O)N(CCN(Cc2cnc[nH]2)c2ccc(Br)cc2)Cc2ccccc2)c1
IC50 [3]: > 10 µM
IC50 [4]: 5.7 µM

Cn1cnc(S(=O)(=O)N(CCN(Cc2c[nH]cn2)c2ccc(Br)cc2)Cc2ccccc2)c1
Selectivity ratio (Homo sapiens): 6

Cn1cnc(S(=O)(=O)N(CCN(Cc2cncn2C)c2ncc(C#N)cn2)CC2CCN(c3ncccn3)CC2)c1
Selectivity ratio (Homo sapiens): > 16
IC50 [1]: 0.62 µM
IC50 [2]: > 10 µM

Cn1cnc(S(=O)(=O)N(CCN(Cc2cncn2C)c2ccc(C#N)cc2F)CC2CCN(c3ncccn3)CC2)c1
Selectivity ratio (Homo sapiens): > 156
IC50 [1]: 0.064 µM
IC50 [2]: > 10 µM

Cn1cnc(S(=O)(=O)N(Cc2ccccc2)[C@H]2CC[C@@H](N(Cc3cncn3C)c3ccc(C#N)cc3)C2)c1 (racemic)
Selectivity ratio (Homo sapiens): > 15
IC50 [1]: 0.65 µM
IC50 [2]: > 10 µM

Cn1cncc1CN(CCN(Cc1ccccc1)S(=O)(=O)c1cccc2cccnc12)c1ccc(C#N)cc1
Selectivity ratio (Homo sapiens): 333
IC50 [1]: 0.03 µM
IC50 [3]: > 10 µM
IC50 [2]: 10 µM
IC50 [4]: 0.6 µM

Cn1cnc(S(=O)(=O)N(CCN(Cc2cncn2C)c2c(F)cc(C#N)cc2F)CC2CCN(c3ncccn3)CC2)c1
Selectivity ratio (Homo sapiens): > 34
IC50 [1]: 0.29 µM
IC50 [2]: > 10 µM

Cn1cnc(S(=O)(=O)N(Cc2ccccc2)[C@@H]2CCC[C@@H]2N(Cc2cncn2C)c2ccc(C#N)cc2)c1 (racemic)
Selectivity ratio (Homo sapiens): > 10
IC50 [1]: 1 µM
IC50 [2]: > 10 µM

C=C(Br)CN(CCN(Cc1cncn1C)c1ccc(C#N)cc1)S(=O)(=O)c1cn(C)cn1
Selectivity ratio (Homo sapiens): 31
IC50 [1]: 0.18 µM
IC50 [3]: > 10 µM
IC50 [2]: 5.5 µM
IC50 [4]: 5.7 µM

Cn1cnc(S(=O)(=O)N(CCN(Cc2cnc[nH]2)c2ccccc2)Cc2ccccc2)c1
IC50 [3]: > 10 µM
IC50 [2]: > 10 µM
IC50 [4]: > 10 µM

Cn1cnc(S(=O)(=O)N(CCN(Cc2cncn2C)c2ccc(C#N)cc2)CC(=O)NC(C)(C)C)c1
Selectivity ratio (Homo sapiens): > 7.1
IC50 [1]: 1.4 µM
IC50 [3]: > 10 µM
IC50 [2]: > 10 µM
IC50 [4]: > 10 µM

Cn1cnc(S(=O)(=O)N(CCN(Cc2cncn2C)c2ccc(Br)cc2)Cc2ccccc2)c1
Selectivity ratio (Homo sapiens): 6.7
IC50 [3]: > 10 µM
IC50 [4]: 1.6 µM

Cn1cnc(S(=O)(=O)N(CCN(Cc2cncn2C)c2ccc(C#N)cc2)CCn2cccc2)c1
Selectivity ratio (Homo sapiens): 17
IC50 [1]: 0.03 µM
IC50 [3]: > 10 µM
IC50 [2]: 0.51 µM
IC50 [4]: 4.3 µM

Cn1cnc(S(=O)(=O)N(CCN(Cc2cncn2C)c2ccc(C#N)cc2Cl)CC2CCN(c3ncccn3)CC2)c1
IC50 [1]: 0.55 µM
IC50 [2]: > 10 µM

Cc1c(CN(CCN(Cc2cncn2C)c2ccc(C#N)cc2)S(=O)(=O)c2cn(C)cn2)cnn1C
IC50 [1]: 5.3 µM
IC50 [2]: > 10 µM

CCCS(=O)(=O)N(CCN(Cc1cncn1C)c1ccc(C#N)cc1)Cc1ccccc1
Selectivity ratio (Homo sapiens): 85
IC50 [3]: > 10 µM
IC50 [4]: 0.07 µM

Cn1cnc(S(=O)(=O)N(CCN(Cc2cncn2C)c2ccc(C#N)cn2)CC2CCN(c3ncccn3)CC2)c1
Selectivity ratio (Homo sapiens): > 91
IC50 [1]: 0.11 µM
IC50 [2]: > 10 µM

Cn1cnc(S(=O)(=O)N(CCN(Cc2cncn2C)c2ccc(C#N)cc2)Cc2cccc(C#N)c2)c1
IC50 [1]: 0.078 µM
IC50 [3]: > 10 µM
IC50 [4]: 5 µM

Cn1cnc(S(=O)(=O)N(CCN(Cc2cncn2C)c2ccc(C#N)cc2)Cc2cccs2)c1
Selectivity ratio (Homo sapiens): 2.6
IC50 [1]: 2.3 µM
IC50 [3]: > 10 µM
IC50 [2]: 5.9 µM
IC50 [4]: 0.4 µM

CN(C)c1cccc2c(S(=O)(=O)N(CCN(Cc3cncn3C)c3ccc(C#N)cc3)Cc3ccccc3)cccc12
IC50 [1]: 0.16 µM
IC50 [3]: > 10 µM
IC50 [2]: 10 µM

Cn1cnc(S(=O)(=O)N(CCN(Cc2cncn2C)c2ccc(-c3ccccc3)cc2)Cc2ccccc2)c1
Selectivity ratio (Homo sapiens): 0.7
IC50 [1]: 6.85 µM
IC50 [2]: 5 µM

C=CCN(CCN(Cc1cncn1C)c1ccc(C#N)cc1)S(=O)(=O)c1cn(C)cn1
Selectivity ratio (Homo sapiens): > 14
IC50 [1]: 0.054 µM
IC50 [3]: > 10 µM
IC50 [2]: > 10 µM
IC50 [4]: > 10 µM

Cn1cnc(S(=O)(=O)N(CCN(Cc2cncn2C)c2ccc(C#N)cc2)Cc2ccccc2)c1
IC50 [3]: > 10 µM
IC50 [2]: 2.7 µM
IC50 [4]: 1.9 µM

Cn1cnc(S(=O)(=O)N(CCN(Cc2cncn2C)c2ccc(C#N)nc2)CC2CCN(c3ncccn3)CC2)c1
IC50 [1]: 0.52 µM
IC50 [2]: > 10 µM

Cn1cnc(S(=O)(=O)N(CCN(Cc2cncn2C)c2ccc(C#N)cc2)Cc2ccncc2)c1
IC50 [1]: 0.072 µM
IC50 [3]: > 10 µM
IC50 [2]: > 10 µM
IC50 [4]: > 10 µM

Cn1cncc1CN(CCN(Cc1ccccc1)S(=O)(=O)c1ccccn1)c1ccc(C#N)cc1
IC50 [1]: 0.025 µM
IC50 [3]: > 10 µM
IC50 [2]: 0.82 µM
IC50 [4]: 0.09 µM

C#CCN(CCN(Cc1cncn1C)c1ccc(C#N)cc1)S(=O)(=O)c1cn(C)cn1
Selectivity ratio (Homo sapiens): > 14
IC50 [1]: 0.72 µM
IC50 [3]: > 10 µM
IC50 [2]: > 10 µM

Cn1cncc1CN(CCN(Cc1ccccc1)S(=O)(=O)C1CC1)c1ccc(C#N)cc1
Selectivity ratio (Homo sapiens): 65

Cn1cncc1CN(CCN(CC1CCCCC1)S(=O)(=O)c1ccccn1)c1ccc(C#N)cc1F
Selectivity ratio (Homo sapiens): 2.1
IC50 [3]: 2.7 µM
IC50 [4]: 0.0887 µM

Cn1cnc(S(=O)(=O)N(CCN(Cc2cncn2C)c2ccc(C#N)cc2)CC2CCN(C(=O)OC(C)(C)C)CC2)c1
Selectivity ratio (Homo sapiens): > 2.7
IC50 [3]: > 2 µM
IC50 [2]: > 10 µM
IC50 [4]: > 2 µM

Cn1cnc(S(=O)(=O)N(CCN(Cc2cncn2C)c2ccc(C(N)=O)cc2)Cc2ccccc2)c1
Selectivity ratio (Homo sapiens): > 2
IC50 [1]: 5.3 µM
IC50 [2]: > 10 µM

Cn1cnc(S(=O)(=O)N(CCN(Cc2cncn2C)c2ccc(C#N)c(F)c2)CC2CCN(c3ncccn3)CC2)c1
Selectivity ratio (Homo sapiens): 41
IC50 [1]: 0.23 µM
IC50 [2]: 9.4 µM

Cn1cnc(S(=O)(=O)N(CCN(Cc2cncn2C)c2c(F)c(F)c(C#N)c(F)c2F)CC2CCN(c3ncccn3)CC2)c1
Selectivity ratio (Homo sapiens): 18
IC50 [1]: 0.49 µM
IC50 [2]: 8.75 µM
